According to ChEMBL document CHEMBL1268933, “Discovery of a vorapaxar analog with increased aqueous solubility” (Bioorg Med Chem Lett, 2010):
Converted amounts (≈) assume the structure as drawn. The source made the active and inactive calls. The rule behind the calls is not given here.

Legend:
[1] = biological target: T1, Proteinase-activated receptor 1 (Homo sapiens, UniProt P25116); assay: Displacement of high affinity TRAP form human platelet PAR1
T1 sequence (P25116 whole entry): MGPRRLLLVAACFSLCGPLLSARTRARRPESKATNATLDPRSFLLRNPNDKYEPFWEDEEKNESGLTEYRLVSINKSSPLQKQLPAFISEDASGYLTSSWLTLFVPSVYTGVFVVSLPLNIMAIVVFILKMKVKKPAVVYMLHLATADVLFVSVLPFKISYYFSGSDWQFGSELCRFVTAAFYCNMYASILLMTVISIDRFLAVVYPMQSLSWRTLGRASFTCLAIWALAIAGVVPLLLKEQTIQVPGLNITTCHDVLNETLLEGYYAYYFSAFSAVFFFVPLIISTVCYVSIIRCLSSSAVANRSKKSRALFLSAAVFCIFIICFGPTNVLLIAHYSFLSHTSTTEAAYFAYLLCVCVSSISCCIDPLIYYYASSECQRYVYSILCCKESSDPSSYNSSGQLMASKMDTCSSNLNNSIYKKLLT
In short: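 Radioligand binding using human platelet membranes as PAR-1 source and tritiated haTRAP as radioligand; run in duplicate, compounds of high interest repeated n≥5 (SD 20%); Ki reported.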

[2] = Cmax in rat; assay type: ADME, organism-based; details: in vivo
In short: (§1)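 High-throughput format rat pharmacokinetic screen; plasma AUC and Cmax determined.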

[3] = Kinetic solubility of the compound; assay type: physicochemical
In short: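 Kinetic solubility: DMSO serial dilutions added to 10 mM phosphate buffer pH 7.4, equilibrated 30 min at room temperature; precipitate detected by nephelometry; solubility taken as highest concentration not scattering light.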

[4] = AUC in rat; assay type: ADME, organism-based; details: plasma; in short: as §1
[5] = biological target: Cytochrome P450 3A4 (Homo sapiens, UniProt P08684); assay: Inhibition of CYP3A4; assay type: ADME
Sequence of Cytochrome P450 3A4 (P08684 whole entry): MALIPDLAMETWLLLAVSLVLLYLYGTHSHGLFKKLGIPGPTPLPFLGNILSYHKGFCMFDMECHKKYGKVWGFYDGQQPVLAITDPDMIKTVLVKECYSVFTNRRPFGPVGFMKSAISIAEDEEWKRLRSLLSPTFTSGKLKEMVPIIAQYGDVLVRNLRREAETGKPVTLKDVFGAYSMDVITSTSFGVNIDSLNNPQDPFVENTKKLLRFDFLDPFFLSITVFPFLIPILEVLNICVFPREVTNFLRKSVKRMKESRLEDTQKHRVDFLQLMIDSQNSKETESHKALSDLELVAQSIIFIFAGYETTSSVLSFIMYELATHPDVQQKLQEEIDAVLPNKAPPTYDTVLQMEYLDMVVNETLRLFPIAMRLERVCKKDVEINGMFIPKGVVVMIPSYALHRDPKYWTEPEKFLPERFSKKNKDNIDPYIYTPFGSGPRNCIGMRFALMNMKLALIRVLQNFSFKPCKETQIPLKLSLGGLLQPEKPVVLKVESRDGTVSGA
In short: (§2)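 CYP3A4, CYP2D6, CYP2C9 and CYP2C19 inhibition tested under both co-incubation and pre-incubation conditions; IC50 determined.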

[6] = system: Rhesus monkey; assay: Antithrombotic activity in monkey Folts model; assay type: functional, organism-based; details: Macaca mulatta
In short: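 Folts thrombosis model in anesthetized monkeys; escalating doses given intravenously in sequence to the same animal, alone or with ADP antagonist cangrelor; inhibition of cyclic flow reductions monitored.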

[7] = system: Platelet; assay: Ex-vivo inhibition of PAR1-mediated aggregation of high affinity TRAP-stimulated cynomolgus monkey platelet at 0.1 mg/kg, po administered as single dose measured after 24 hrs; assay type: functional; details: Macaca fascicularis
In short: (§3)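 Cynomolgus monkeys (n = 3) given single oral dose of 0.1 or 0.3 mg/kg; ex vivo haTRAP-induced platelet aggregation measured at time points out to 24 h.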

[8] = system: Platelet; assay: Ex-vivo inhibition of PAR1-mediated aggregation of high affinity TRAP-stimulated cynomolgus monkey platelet at 0.3 mg/kg, po administered as single dose measured after 24 hrs; assay type: functional, organism-based; parameters: dose 0.3 mg/kg; details: Macaca fascicularis; in short: as §3
[9] = Cmax in monkey at 0.1 mg/kg, po; assay type: ADME, organism-based, Macaca mulatta; parameters: dose 0.1 mg/kg, route oral; details: rhesus monkey, in vivo
[10] = system: Platelet; assay: Ex-vivo inhibition of PAR1-mediated aggregation of high affinity TRAP-stimulated cynomolgus monkey platelet at 0.1 mg/kg, po administered as single dose measured up to 6 hrs; assay type: functional, organism-based; parameters: dose 0.1 mg/kg; details: Macaca fascicularis; in short: as §3
[11] = biological target: Cytochrome P450 2D6 (Homo sapiens, UniProt P10635); assay: Inhibition of CYP2D6; assay type: ADME; in short: as §2
Sequence of Cytochrome P450 2D6 (P10635 whole entry): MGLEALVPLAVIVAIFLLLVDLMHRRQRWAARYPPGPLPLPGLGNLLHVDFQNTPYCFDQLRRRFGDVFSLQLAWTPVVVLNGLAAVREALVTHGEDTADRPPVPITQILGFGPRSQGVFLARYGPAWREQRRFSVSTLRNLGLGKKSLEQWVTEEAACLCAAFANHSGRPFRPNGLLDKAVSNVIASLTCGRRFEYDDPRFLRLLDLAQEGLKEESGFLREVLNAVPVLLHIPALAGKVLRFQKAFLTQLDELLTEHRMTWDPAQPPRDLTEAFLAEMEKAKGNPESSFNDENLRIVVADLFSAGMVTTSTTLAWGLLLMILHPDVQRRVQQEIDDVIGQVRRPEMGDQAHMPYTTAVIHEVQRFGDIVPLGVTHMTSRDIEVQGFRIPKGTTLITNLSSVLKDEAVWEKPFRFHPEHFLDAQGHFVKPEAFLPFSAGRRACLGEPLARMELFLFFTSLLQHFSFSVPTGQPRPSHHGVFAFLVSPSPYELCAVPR

[12] = biological target: T2, PXR (nuclear receptor subfamily 1 group I member 2) (Homo sapiens, UniProt O75469); assay: Induction of human PXR at 10 uM
T2 sequence (O75469 whole entry): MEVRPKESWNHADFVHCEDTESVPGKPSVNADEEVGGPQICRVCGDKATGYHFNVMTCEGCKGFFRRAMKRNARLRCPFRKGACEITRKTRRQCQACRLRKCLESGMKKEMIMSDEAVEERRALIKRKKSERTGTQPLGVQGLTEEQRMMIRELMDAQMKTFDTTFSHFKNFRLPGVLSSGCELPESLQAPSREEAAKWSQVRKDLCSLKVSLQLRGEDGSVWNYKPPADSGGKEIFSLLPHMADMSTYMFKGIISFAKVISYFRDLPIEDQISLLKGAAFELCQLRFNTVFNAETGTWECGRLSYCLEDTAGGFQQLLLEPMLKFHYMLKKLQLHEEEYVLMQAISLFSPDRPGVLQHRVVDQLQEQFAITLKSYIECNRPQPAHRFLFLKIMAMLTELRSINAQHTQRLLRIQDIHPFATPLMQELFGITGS

[13] = Tmax in monkey at 1 mg/kg, po; assay type: ADME, organism-based, Macaca mulatta; parameters: dose 1 mg/kg, route oral; details: rhesus monkey, in vivo
[14] = Permeability across human Caco-2 cell membrane; assay type: ADME, cell-based; details: read-out: permeability
[15] = AUC (0 to 24 hrs) in monkey at 0.1 mg/kg, po; assay type: ADME, organism-based, Macaca mulatta; parameters: time < 24 hr, dose 0.1 mg/kg, route oral; details: rhesus monkey, plasma
[16] = biological target: Cytochrome P450 2C19 (Homo sapiens, UniProt P33261); assay: Inhibition of CYP2C19; assay type: ADME; in short: as §2
Sequence of Cytochrome P450 2C19 (P33261 whole entry): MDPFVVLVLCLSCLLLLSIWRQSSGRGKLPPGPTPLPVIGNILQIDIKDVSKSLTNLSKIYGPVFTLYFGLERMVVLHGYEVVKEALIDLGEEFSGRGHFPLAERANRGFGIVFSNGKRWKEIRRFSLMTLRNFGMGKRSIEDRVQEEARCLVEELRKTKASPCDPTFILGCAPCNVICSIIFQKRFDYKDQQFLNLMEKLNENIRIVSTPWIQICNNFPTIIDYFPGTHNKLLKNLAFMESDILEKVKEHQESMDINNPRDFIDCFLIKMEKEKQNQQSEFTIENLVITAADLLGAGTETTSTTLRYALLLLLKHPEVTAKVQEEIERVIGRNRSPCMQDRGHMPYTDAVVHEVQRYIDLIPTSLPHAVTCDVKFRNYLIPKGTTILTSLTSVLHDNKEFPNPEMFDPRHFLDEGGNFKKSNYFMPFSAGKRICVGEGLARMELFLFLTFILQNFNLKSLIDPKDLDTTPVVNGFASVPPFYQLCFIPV

[17] = AUC (0 to 24 hrs) in monkey at 1 mg/kg, po; assay type: ADME, organism-based, Macaca mulatta; parameters: time < 24 hr, dose 1 mg/kg, route oral; details: rhesus monkey, plasma
[18] = biological target: Cytochrome P450 2C9 (Homo sapiens, UniProt P11712); assay: Inhibition of CYP2C9; assay type: ADME; in short: as §2
Sequence of Cytochrome P450 2C9 (P11712 whole entry): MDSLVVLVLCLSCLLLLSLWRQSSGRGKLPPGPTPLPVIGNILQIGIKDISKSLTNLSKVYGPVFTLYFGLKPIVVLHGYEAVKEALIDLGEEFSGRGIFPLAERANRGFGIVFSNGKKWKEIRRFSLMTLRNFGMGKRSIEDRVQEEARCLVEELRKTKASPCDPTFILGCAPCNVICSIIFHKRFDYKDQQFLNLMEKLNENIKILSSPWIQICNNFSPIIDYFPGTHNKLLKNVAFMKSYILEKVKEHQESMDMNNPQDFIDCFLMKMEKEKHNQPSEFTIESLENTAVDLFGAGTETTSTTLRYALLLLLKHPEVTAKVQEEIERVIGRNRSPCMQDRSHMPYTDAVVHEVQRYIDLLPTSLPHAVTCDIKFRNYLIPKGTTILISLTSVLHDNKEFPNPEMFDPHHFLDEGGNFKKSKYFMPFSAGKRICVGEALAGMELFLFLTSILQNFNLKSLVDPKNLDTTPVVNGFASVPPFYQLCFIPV

[19] = Tmax in monkey at 0.1 mg/kg, po; assay type: ADME, organism-based, Macaca mulatta; parameters: dose 0.1 mg/kg, route oral; details: rhesus monkey, in vivo
[20] = Cmax in monkey at 1 mg/kg, po; assay type: ADME, organism-based, Macaca mulatta; parameters: dose 1 mg/kg, route oral; details: rhesus monkey, in vivo
[21] = Equilibrium solubility of the compound after 24 hrs; assay type: physicochemical

Structure (SMILES) | Ki [1] [nM] | Cmax [2] [ng/mL] | solubility kinetic [3] [µM] | AUC [4] [ng·h/mL] | also measured
CCOC(=O)N[C@@H]1CC[C@@H]2[C@@H](C1)C[C@H]1C(=O)O[C@H](C)[C@H]1[C@H]2/C=C/c1ccc(-c2nccs2)cn1 | 75 | – | – | – | –
CCOC(=O)N[C@@H]1CC[C@@H]2[C@@H](C1)C[C@H]1C(=O)O[C@H](C)[C@H]1[C@H]2/C=C/c1ccc(-c2cc(C)ccn2)cn1 | 144 | – | – | – | –
CCOC(=O)N[C@@H]1CC[C@@H]2[C@@H](C1)C[C@H]1C(=O)O[C@H](C)[C@H]1[C@H]2/C=C/c1ccc(-c2ccc(C)cn2)cn1 | 42 | – | – | – | –
CCOC(=O)N[C@@H]1CC[C@@H]2[C@@H](C1)C[C@H]1C(=O)O[C@H](C)[C@H]1[C@H]2/C=C/c1ccc(-c2cncnc2)cn1 | 337 | – | – | – | –
CCOC(=O)N[C@@H]1CC[C@@H]2[C@@H](C1)C[C@H]1C(=O)O[C@H](C)[C@H]1[C@H]2/C=C/c1ccc(-c2ccoc2)cn1 | 61 | – | 12 (≈ 5.57 µg/mL) | – | –
CCOC(=O)N[C@@H]1CC[C@@H]2[C@@H](C1)C[C@H]1C(=O)O[C@H](C)[C@H]1[C@H]2/C=C/c1ccc(-c2ccncc2)cn1 | 250 | – | – | – | –
CCOC(=O)N[C@@H]1CC[C@@H]2[C@@H](C1)C[C@H]1C(=O)O[C@H](C)[C@H]1[C@H]2/C=C/c1ccc(-c2cccnc2)cn1 | 240 | – | – | – | –

Molecules with a lower Ki [1], results first:

Ki [1] [nM] | Cmax [2] [ng/mL] | solubility kinetic [3] [µM] | AUC [4] [ng·h/mL] | Structure (SMILES) | also measured
15 | 1570 | 12 (≈ 6 µg/mL) | 5220 | CCOC(=O)N[C@@H]1CC[C@@H]2[C@@H](C1)C[C@H]1C(=O)O[C@H](C)[C@H]1[C@H]2/C=C/c1ccc(-c2ccccc2C#N)cn1 | –
19 | 3070 | 75 (≈ 35.7 µg/mL) | 10100 | CCOC(=O)N[C@@H]1CC[C@@H]2[C@@H](C1)C[C@H]1C(=O)O[C@H](C)[C@H]1[C@H]2/C=C/c1ccc(-c2ccccn2)cn1 | IC50 [5]: > 30 µM; Activity [6]: Dose-dependent effect; inhibition in vivo at 0.1 mg/kg [7]: 70%; inhibition [8]: Active; Cmax [9]: 16 ng/mL; inhibition [10]: Active; IC50 [11]: > 30 µM; induction at 10 µM [12]: 0.13%; Tmax [13]: 30 min; Papp [14]: 28.3 ×10⁻⁶ cm/s; AUC(0-t) at 24 h [15]: 50 ng·h/mL; IC50 [16]: > 30 µM; AUC(0-t) at 24 h [17]: 2520 ng·h/mL; IC50 [18]: > 30 µM; Tmax [19]: 1 h; Cmax [20]: 236 ng/mL; solubility thermodynamic at 24 h [21]: 67 µM (≈ 31.9 µg/mL)
12 | 368 | < 5 | 319 | CCOC(=O)N[C@@H]1CC[C@@H]2[C@@H](C1)C[C@H]1C(=O)O[C@H](C)[C@H]1[C@H]2/C=C/c1ccc(-c2cccc(OC)c2)cn1 | –
8 | 974 | < 5 | 3060 | CCOC(=O)N[C@@H]1CC[C@@H]2[C@@H](C1)C[C@H]1C(=O)O[C@H](C)[C@H]1[C@H]2/C=C/c1ccc(-c2cccc(F)c2)cn1 [VORAPAXAR] | solubility thermodynamic at 24 h [21]: 2.8 µM (≈ 1.38 µg/mL)
